The values that follow come from ChEMBL document CHEMBL4184151, “In-cell production of a genetically-encoded library based on the θ-defensin RTD-1 using a bacterial expression system” (Bioorg Med Chem, 2018).

pIC50, pKi: −log10 of the molar value. Residues, ends and D or L forms follow the SMILES beside them.

The target in assay [1] is T1, Lethal factor (Bacillus anthracis, UniProt P15917).
T1 sequence (P15917 whole entry): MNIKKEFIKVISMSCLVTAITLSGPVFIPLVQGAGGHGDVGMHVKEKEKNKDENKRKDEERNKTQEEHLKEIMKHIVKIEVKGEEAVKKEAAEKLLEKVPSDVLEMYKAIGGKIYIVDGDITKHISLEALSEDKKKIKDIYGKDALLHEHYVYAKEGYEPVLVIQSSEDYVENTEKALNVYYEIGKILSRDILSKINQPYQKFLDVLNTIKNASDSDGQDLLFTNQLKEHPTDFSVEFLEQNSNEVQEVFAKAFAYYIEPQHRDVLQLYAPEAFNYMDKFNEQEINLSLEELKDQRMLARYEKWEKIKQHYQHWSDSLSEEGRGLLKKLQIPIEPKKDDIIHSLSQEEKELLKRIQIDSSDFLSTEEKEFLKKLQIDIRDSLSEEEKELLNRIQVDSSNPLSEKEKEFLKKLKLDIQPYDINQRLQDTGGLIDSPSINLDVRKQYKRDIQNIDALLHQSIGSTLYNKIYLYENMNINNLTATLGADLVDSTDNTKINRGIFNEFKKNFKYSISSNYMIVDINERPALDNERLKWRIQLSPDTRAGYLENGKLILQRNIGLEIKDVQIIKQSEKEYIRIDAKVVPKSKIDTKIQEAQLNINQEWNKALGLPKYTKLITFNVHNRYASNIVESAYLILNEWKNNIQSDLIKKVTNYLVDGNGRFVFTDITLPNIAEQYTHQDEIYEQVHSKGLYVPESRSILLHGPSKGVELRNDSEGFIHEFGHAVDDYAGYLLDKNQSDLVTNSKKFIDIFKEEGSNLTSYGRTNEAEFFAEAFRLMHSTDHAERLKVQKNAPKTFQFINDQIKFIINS
Description: Non-competitive inhibition of Bacillus anthracis lethal factor protease using substrate containing CyPet and YPet linked by RRKKVYPYPMEGTIA sequence preincubated for 30 mins followed by substrate addition measured every 2 mins for 3 hrs by FRET assay. A digest of the protocol: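 Ki was derived from the IC50 with the non-competitive tight-binding relation Ki = IC50 − E0/2, where E0 is the enzyme concentration (50 nM LF). The IC50 comes from the FRET assay: pH 7.2 Ca/Mg/Zn phosphate–NaCl buffer, inhibitor 1 nM–10 μM, 10 nM substrate, 405 nm excitation, 535 nm read, initial velocities fitted to a variable-slope curve.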

Assay [2] addresses T1, Lethal factor. Description: Inhibition of Bacillus anthracis lethal factor protease using substrate containing CyPet and YPet linked by RRKKVYPYPMEGTIA sequence preincubated for 30 mins followed by substrate addition measured every 2 mins for 3 hrs by FRET assay. A digest of the protocol: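 Purified LF (50 nM) in pH 7.2 buffer (10 μM CaCl2, 10 μM MgCl2, 20 μM ZnCl2, 20 mM sodium phosphate, 100 mM NaCl) preincubated at room temperature with inhibitor (1 nM–10 μM). FRET substrate added to 10 nM final. Read at 405 nm excitation, 535 nm intensity ratio It/I0. Initial velocities were normalised to uninhibited LF, and IC50 came from a variable-slope log(inhibitor)–response fit.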

In general, pKi refers to the negative decadic logarithm of the Ki, by convention in mol/L. By pIC50 is commonly meant the IC50 on a negative log10 scale, so that one unit is a factor of ten. In turn, `CC[C@H](C)[C@H](NC(=O)[C@H](CS)NC(=O)[C@H](Cc1c[nH]c2ccccc12)NC(=O)[C@H](CS)NC(=O)CNC(=O)[C@H](Cc1ccc(O)cc1)NC(=O)[C@H](CCCNC(=N)N)NC(=O)[C@H](CO)NC(=O)[C@H](CS)NC(=O)[C@@H]1CCCN1C(=O)[C@H](CS)NC(=O)[C@H](CCCNC(=N)N)NC(=O)[C@H](CS)NC(=O)[C@H](Cc1ccccc1)NC(=O)CN)C(=O)N[C@@H](CS)C(=O)N[C@H](C(=O)N[C@@H](CCCNC(=N)N)C(=O)O)[C@@H](C)O` (H-GFCRCPCSRYGCWCICTR-OH) gave a pKi at Lethal factor [1] of 6.02. The pIC50 on Lethal factor [2] was 6.01.

The molecule `CC[C@H](C)[C@H](NC(=O)[C@H](CS)NC(=O)[C@H](CC(=O)O)NC(=O)[C@H](CS)NC(=O)[C@H](CO)NC(=O)[C@H](CO)NC(=O)[C@H](CCCNC(=N)N)NC(=O)CNC(=O)[C@H](CS)NC(=O)[C@H](Cc1ccccc1)NC(=O)[C@H](CS)NC(=O)[C@H](CCCNC(=N)N)NC(=O)[C@H](CS)NC(=O)[C@H](Cc1ccccc1)NC(=O)CN)C(=O)N[C@@H](CS)C(=O)N[C@H](C(=O)N[C@@H](CCCNC(=N)N)C(=O)O)[C@@H](C)O` (H-GFCRCFCGRSSCDCICTR-OH) had a pKi on Lethal factor [1] of 5.93. At Lethal factor [2], the negative logarithm of the IC50 (pIC50) is 5.92.

`CC[C@H](C)[C@H](NC(=O)[C@H](CS)NC(=O)[C@H](CCCNC(=N)N)NC(=O)[C@H](CS)NC(=O)[C@@H](NC(=O)CNC(=O)[C@H](Cc1cnc[nH]1)NC(=O)[C@H](CC(C)C)NC(=O)[C@H](CS)NC(=O)[C@H](C)NC(=O)[C@H](CS)NC(=O)[C@H](CCCNC(=N)N)NC(=O)[C@H](CS)NC(=O)[C@H](Cc1ccccc1)NC(=O)CN)C(C)C)C(=O)N[C@@H](CS)C(=O)N[C@H](C(=O)N[C@@H](CCCNC(=N)N)C(=O)O)[C@@H](C)O` (H-GFCRCACLHGVCRCICTR-OH) gave a pKi on Lethal factor [1] of 6.02. Besides, the pIC50 at Lethal factor [2] was 6.01.

At Lethal factor [1], `CC[C@H](C)[C@H](NC(=O)[C@H](CS)NC(=O)[C@H](CCCNC(=N)N)NC(=O)[C@H](CS)NC(=O)[C@@H](NC(=O)CNC(=O)[C@H](CCCNC(=N)N)NC(=O)[C@H](CCCNC(=N)N)NC(=O)[C@H](CS)NC(=O)[C@H](CC(C)C)NC(=O)[C@H](CS)NC(=O)[C@H](CCCNC(=N)N)NC(=O)[C@H](CS)NC(=O)[C@H](Cc1ccccc1)NC(=O)CN)C(C)C)C(=O)N[C@@H](CS)C(=O)N[C@H](C(=O)N[C@@H](CCCNC(=N)N)C(=O)O)[C@@H](C)O` (H-GFCRCLCRRGVCRCICTR-OH) gave a pKi of 6.42. For the same molecule, the pIC50 against Lethal factor [2] was 6.39.
